According to PMC11494403 (Nature plants, 2024):

Experiments:
[1] = MST, binding to Alexa Fluor 647-labelled oligogalacturonide OG7–13^647; conditions: relative to wild-type RALF22
Summary of the method: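 Wild-type or mutant peptide, titrated from 200µM, against 40nM Alexa Fluor 647-labelled, fully demethylesterified 7-13mer oligogalacturonide. Incubated 10min at RT, then thermophoresis on a Monolith NT.115 at medium MST power and 80% LED excitation. Data kept only at S/N >5 with no aggregation or ligand-induced initial fluorescence change. Kd averaged over 3 independent experiments.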

RHs = conditions: 2 day exposure to exogenous RALF1; cited from earlier work
root = conditions: RALF1-induced; cited from earlier work

Substance	fold reduction in affinity for OG7–13^647 [1] [fold]	root hair length (RHs)	root growth (root)
AQKKYISYGAMARNSVPCSARGASYYNCQAGAQANPYSRGCSTITRCRR [RALF22^R82A,R90A,R100A]	5.2	–	–
RALF1: exogenous RALF1 peptide of an earlier study (ATTKYISYQSLKRNSVPCSRRGASYYNCQNGAQANPYSRGCSKIARCRS; Protein RALF-like 1; UniProt Q9SRY3 72-120, looked up)	–	longer RHs	root growth inhibition
